Bioassay records deposited in PubChem BioAssay by several laboratories.
MEKK3 PB1 HTS: raises or lowers MEK5 binding to the human MEKK3 PB1 domain; Q99759; bead-based flow cytometry, Alexa488-MEK5 binding to MEKK3; actives lie on both sides; 0 = blocked by unlabeled MEK5, 100 = vehicle; binding response (% of control), % at 10 µM; actives 1.4% (n = 290,000); AID 1529;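 active = binding response more than 3 SD above or below the average of its plate-row segment, actives on both sides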;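 also: Alexa488 bead fluorescence after subtracting the streptavidin-only scavenger bead signal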
Target sequence (Q99759 whole entry, looked up, the tested form may be a part): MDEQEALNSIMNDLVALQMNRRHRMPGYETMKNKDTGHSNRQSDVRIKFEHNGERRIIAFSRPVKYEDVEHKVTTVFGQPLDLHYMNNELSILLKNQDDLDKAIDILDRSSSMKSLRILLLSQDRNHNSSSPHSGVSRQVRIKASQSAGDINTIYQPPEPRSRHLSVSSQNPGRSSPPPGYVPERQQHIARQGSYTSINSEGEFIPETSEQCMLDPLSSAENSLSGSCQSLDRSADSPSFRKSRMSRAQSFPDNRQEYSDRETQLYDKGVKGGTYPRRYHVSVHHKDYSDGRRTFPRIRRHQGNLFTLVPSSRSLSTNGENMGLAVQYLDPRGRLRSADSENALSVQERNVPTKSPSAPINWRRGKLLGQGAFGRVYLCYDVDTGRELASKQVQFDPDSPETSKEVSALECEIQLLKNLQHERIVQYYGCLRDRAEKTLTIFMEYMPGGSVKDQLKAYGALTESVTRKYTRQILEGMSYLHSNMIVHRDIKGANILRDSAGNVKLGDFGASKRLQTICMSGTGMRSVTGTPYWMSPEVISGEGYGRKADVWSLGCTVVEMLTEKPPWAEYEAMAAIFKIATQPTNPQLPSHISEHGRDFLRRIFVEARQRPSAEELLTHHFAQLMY
Apaf-1 inh: human Apaf-1 inhibition; reconstituted apoptosome caspase-3 activity, DEVD-Rh110 fluorescence; actives 0.71% (n = 330,000); O14727; inhibition, % at 20 µM; active = inhibition of at least 40% at 20 µM;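 also: plate controls were DMSO wells for no effect and DEVD-CHO caspase inhibitor wells for full effect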
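Material: biochemical Apaf-1 apoptosome reconstitution. Medium: Hepes buffer, pH 7.5. Also added: cytochrome c activation, bis-DEVD rhodamine 110 substrate. Timing: 30 min compound preincubation, 50 min activation, room temperature. Measured by: rhodamine 110 fluorescence at Ex 480/Em 540 nm.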
MEKK2 WT-MEK5: raises or lowers MEK5 binding to wildtype human MEKK2 PB1 domain; Q9Y2U5; bead flow cytometry, Alexa488-MEK5 binding to MEKK2 WT; actives lie on both sides; binding response (% of control), % at 10 µM; actives 1.1% (n = 290,000); in the data active = binding response below about 67% or above about 130%
UBC13 polyUb: human UBC13 polyubiquitination inhibition; P61088; UBC13 polyubiquitin chain formation, TR-FRET; inhibition, % at 20 µM; actives 0.47% (n = 330,000); in the data active = inhibition above about 45%, passing the limit was not always enough
MEKK2 mut-MEK5: signal of MEK5 binding to mutant human MEKK2 PB1 domain; bead flow cytometry, Alexa488-MEK5 binding to MEKK2 mutant; percent response, % at 10 µM; actives 0.35% (n = 290,000); AID 1530; in the data active = percent response above about 24%, passing the limit was not always enough
DSG3 Ab inh: inhibitors of pemphigus antibody binding to human desmoglein-3. actives 0.48% (n = 310,000). DSG3-coupled beads, scFv-anti-DSG3-GFP binding, flow cytometry; stronger effect = lower value. P32926. binding (percent of control), % at 10 µM;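 active = binding more than 3 SD below its plate's average and above zero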;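 also: hits lower antibody fragment binding to DSG3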
Starred values were filed as active, the others as inactive; x = no result given; [ ] = remark or other dose. Only some compounds are listed: those with a hit (about 3.2% of all), similar ones and a draw of the others.

SMILES	MEKK3 PB1 HTS	Apaf-1 inh	MEKK2 WT-MEK5	UBC13 polyUb	MEKK2 mut-MEK5	DSG3 Ab inh
CC(=O)NC(CC(=O)N(C)C1CCCCC1)c1ccccc1 (stereo not drawn)	97	-1	96	3	0	x
COc1cccc(C(=O)NCC(=O)N2CCN(c3ccc(C(F)(F)F)cn3)CC2)c1	x	9	x	4	x	100
NC(=O)N/N=C/c1ccccc1OCc1cccc2ccccc12	106	6	106	9	4	119
Nc1nnn(CC(=O)N/N=C/c2cccc(Cl)c2)n1	104	7	101	4	7	77*
CC(C)n1c(SCC(=O)Nc2nc3ccccc3s2)nc2c1c(=O)n(C)c(=O)n2C	99	3	100	6	2	87*
Cc1nc(C)c(NC(=O)N2CCc3ccccc32)cc1NC(=O)N1CCc2ccccc21	99	17	100	10	6	93
COC1CC(N)C2OC(c3ccccc3)OCC2O1 (stereo not drawn)	x	x	x	x	x	109
CC1CCN(CCCNC(=O)c2cc3c(Cl)nc4ccccc4c3s2)CC1	105	19	154*	6	26	108
Nc1ccc2c(c1)-c1ccc(F)cc1C2=O	x	x	x	x	x	109
COc1cccc2c1C(=O)c1c(O)c3c(c(O)c1C2=O)CC(O)(C(=O)CO)CC3OC1CC(N(C)C)C(O)C(C)O1 (stereo not drawn)	x	x	x	x	x	86
O=C(Nc1nccs1)c1ccc(-c2cccc([N+](=O)[O-])c2)o1	105	6	105	-12	9	64*
CC1CCCN(C(=O)c2ccc(-c3ccccc3Cl)o2)C1 (stereo not drawn)	x	39	x	10	x	101
COc1ccc(C(c2nnnn2C(C)C)N2CCN(C(=O)c3ccco3)CC2)cc1 (stereo not drawn)	53*[inhibitor]	11	46*[inhibitor]	-9	-20	107
O=C(CN1C(=O)NC2(CCCCC2)C1=O)N1CCN(S(=O)(=O)c2ccccc2)CC1	100	7	96	-4	0	114
CN(CC(=O)Nc1ccccc1Cl)CC(=O)N(C)c1c(N)n(Cc2ccccc2)c(=O)[nH]c1=O	x	9	x	-9	x	91
COc1ccc2[nH]c3c(c2c1)CCN1C(=O)C(CC(=O)NCc2cccc(C(F)(F)F)c2)C[C@H](C(=O)N2CCCCC2)[C@@]31C (stereo partly drawn)	x	32	x	x	x	79*
O=C(NCCc1ccccc1)C1CCCN(c2cnccn2)C1 (stereo not drawn)	101	-3	101	0	-2	103
C/C(=C\C(=O)c1ccc(Br)cc1)Nc1ccc(Cl)cc1	92	-11	93	7	-1	78*
CN(CC(=O)NCCc1ccc(F)cc1)Cc1ccc(Br)cc1	99	15	95	9	-1	x
CN(c1ccccc1C(=O)NC1CC2CCC1C2)S(=O)(=O)c1ccccc1 (stereo not drawn)	112	12	109	2	6	38*
CCOC(=O)Nc1sc(NS(=O)(=O)c2ccccc2)nc1C	103	-5	101	5	1	99
O=C(Cc1c(F)cccc1Cl)Nc1ccccc1-c1ccccc1	102	17	103	6	5	47*
O=c1c(O)cccc2cc(O)c(O)c(O)c12	85	11	81	42	-19	33*
COc1ccccc1C(=O)Nc1ccc2c(c1)nc1n2CCN(C2CCCCC2)C1	92	23	-12*	0	12	x
O=C(CSc1nccc(-c2ccc(Br)cc2)n1)NCCc1ccccc1	100	11	104	12	-1	69*
